Test results: PubChem BioAssay
Records with an inconclusive call do not appear. Activity calls are given as the source filed them.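 The calls were made as follows, unless noted: active = cell viability at or below a set limit in both duplicate runs, the limit being the all-compound median minus 4 SD (cut at about 23% in these data, passing the limit was not always enough); inconclusive = no clear call, values can overlap the other calls; inactive = the rest.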

Experiments:
[1] = S. cerevisiae growth inhibition in permissive medium (OD615), pilot counter-assay for S. cerevisiae lifespan shortening project, permissive growth control (AID 705;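 active = growth inhibition above 25% in both replicates, a cutoff set 3 SD above the mean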); conditions: OD615, 24 h, at 10 µM, active compounds read high
Procedure, shortened: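 System: S. cerevisiae with engineered DeaD lifespan system / Measured by: absorbance (optical density) at 615 nm / Read-out: reduction in yeast growth (OD615) / Times: 4 h cell pre-growth, 24 h exposure at 30 °C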

[2] = S. cerevisiae growth inhibition in restrictive medium, OD615, pilot screen, restrictive growth control, yeast lifespan reduction project (AID 706;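 active = growth inhibition above a set limit, 3 SD over mean compound inhibition, in both replicates, cut at about 43% in these data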;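 also: modified DeaD lifespan yeast strain shifted to restrictive glucose medium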); conditions: OD615, 48 h, at 10 µM, active compounds read high
Procedure, shortened: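 System: Engineered S. cerevisiae DeaD strain | Buffer or medium: Glucose-based CSMM-D restrictive medium | Schedule: 4 h pre-incubation, 48 h exposure at 30 °C | Technique: Optical density at 615 nm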

[3] = doxorubicin toxicity protection in MRP-1 cells – H69AR cells, CellTiter-Glo, duplicate, MRP-1 activator project, pilot screen (AID 807;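 active = viability increase at or above a cutoff of the median across tested compounds plus 3 SD, cut at about 8.5% in these data, passing the limit was not always enough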;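 also: compound pretreatment 18-22 h then 72 h combined with doxorubicin; 0% = doxorubicin alone and 100% = vehicle without doxorubicin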); conditions: H69AR viability with doxorubicin, CellTiter-Glo luminescence; at 10 µM; active compounds read high
[4] = viability of HCT116 without oncogenic beta-catenin – human colon tumor cells, pilot screen (AID 823); conditions: HCT116 beta-catenin knockout viability, CellTiter-Glo, 60 h; at 10 µM; active compounds read low;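 also: 0% = wells killed by 20 µM Hyamine and 100% = untreated DMSO cell wells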
[5] = viability of PTEN-null HCT116 cells – cell-based, HCT116 clonal line, CellTiter-Glo, pilot screen (AID 824;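 active = viability at or below 27.92% in each of two runs, the all-compound median minus 4 SD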;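 also: 0% = 20 µM Hyamine control and 100% = vehicle cell control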); conditions: HCT116 PTEN-deleted viability, 60 h, at 10 µM, active compounds read low
[6] = RAM pathway blockade in budding yeast – dse1pr::URA3 reporter, 5-FOA selection, pilot screen (AID 869;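 active = inhibition over a set limit, the all-compound mean plus 3 SD, in both replicate runs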;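 also: 0% = DMSO wells with no growth and 100% = 10 µM 1-NA-PP1 with full growth; RAM network block rescues cells from 5-FOA so hits raise OD615 growth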); conditions: S. cerevisiae dse1pr::URA3 5-FOA growth, OD615, 2 d; at 10 µM; active compounds read high; strain carries analog-sensitive mutant Cbk1 kinase
[7] = RAM signaling pathway blockade in yeast – S. cerevisiae, Pdr1DBD-CYC8 efflux-inhibited sensitized strain, primary screen (AID 1298;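 active = RAM network inhibition above 8.4% in each of two replicates, 3 SD over the compound average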;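 also: 0% = DMSO untreated cells without growth and 100% = 10 µM 1-NA-PP1 full growth; higher means more yeast growth rescued from 5-FOA killing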); conditions: S. cerevisiae cbk1-as DSE1-URA3 strain, 5-FOA growth OD615, 2 d; at 50 µM; active compounds read high

CCOC(=O)C1=C(C)NC(=O)NC1c1ccco1 (configuration not stated)
inactive: growth inhibition [1] 1.02% | growth inhibition [2] -9.79% | viability increase [3] -3.38% | viability [4] 103% | viability [5] 105% | inhibition [6] -0.995% | RAM network inhibition [7] -0.57%

CCCOc1ccc2ccccc2c1/C=N/n1c(C)nnc1-n1nc(C)cc1C
active: viability [4] 18.6% | viability [5] 19.6%
inactive: growth inhibition [1] -5.19% | growth inhibition [2] 1.04% | viability increase [3] -4.98% | inhibition [6] -0.29% | RAM network inhibition [7] -2.3%

CC1CCCN(C(=O)C2CCN(S(=O)(=O)c3cccc4cccnc34)CC2)C1 (configuration not stated)
inactive: growth inhibition [1] 1.07% | growth inhibition [2] 3.5% | viability increase [3] -3.54% | viability [4] 89.6% | viability [5] 85.6% | inhibition [6] 1.04% | RAM network inhibition [7] 5.46%

O=C(c1cccs1)n1cc(C(=S)N2CCOCC2)c2ccccc21
inactive: growth inhibition [1] -4.95% | growth inhibition [2] -0.915% | viability increase [3] -0.89% | viability [4] 94.2% | viability [5] 88.1% | inhibition [6] 1.71% | RAM network inhibition [7] 4.07%

CCOc1ccc(OCC)c(NC(=O)CN2CCC(NC(=O)c3cccc(F)c3)CC2)c1
inactive: growth inhibition [1] -3.75% | growth inhibition [2] -12.3% | viability increase [3] -4.87% | viability [4] 77.5% | viability [5] 78.7% | inhibition [6] 2.31% | RAM network inhibition [7] 5.19%

CCN(CCN(C)C)C(=O)Cn1ncc2c1-c1cc(C)ccc1OC2
inactive: growth inhibition [1] -11% | growth inhibition [2] -0.185% | viability increase [3] -0.91% | viability [4] 94.8% | viability [5] 102% | inhibition [6] 2.43% | RAM network inhibition [7] 2.3%

COc1ccc(NC(=O)N(CCC(C)C)C(C)c2ccccn2)c(OC)c1 (configuration not stated)
inactive: growth inhibition [1] -5% | growth inhibition [2] 7.73% | viability increase [3] -3.52% | viability [4] 79.2% | viability [5] 85.6% | inhibition [6] 1.11% | RAM network inhibition [7] 3.79%

COC(=O)C1=C(C)n2cnnc2NC1c1ccc(Cl)cc1 (configuration not stated)
inactive: growth inhibition [1] 0.905% | growth inhibition [2] -4.44% | viability increase [3] 0.28% | viability [4] 104% | viability [5] 97.2% | inhibition [6] 1.27% | RAM network inhibition [7] -0.92%

COC(=O)C1C(C(C)C)N(c2ccccc2)OC1(C)O (configuration not stated)
inactive: growth inhibition [1] -11.8% | growth inhibition [2] -7.98% | viability increase [3] -4.25% | viability [4] 103% | viability [5] 96.9% | inhibition [6] 0.93% | RAM network inhibition [7] 1.66%

Cc1csc2ncc(C(=O)Nc3ccc(C(F)(F)F)cc3)c(=O)n12
inactive: growth inhibition [1] -10.2% | growth inhibition [2] -17.2% | viability increase [3] -2.44% | viability [4] 84.8% | viability [5] 85.8% | inhibition [6] 3.73% | RAM network inhibition [7] 3.03%

CCC(=O)N1CCc2cc(Br)cc(S(=O)(=O)NCCN3CCOCC3)c21
inactive: growth inhibition [1] -4.99% | growth inhibition [2] -8.08% | viability increase [3] 0.03% | viability [4] 101% | viability [5] 98.4% | inhibition [6] 1.71% | RAM network inhibition [7] 1.49%

CCc1nccn1S(=O)(=O)c1ccc(OC)c(OC)c1
inactive: growth inhibition [1] -17.4% | growth inhibition [2] -10% | viability increase [3] -0.29% | viability [4] 100% | viability [5] 93.3% | inhibition [6] 1.67% | RAM network inhibition [7] 0.47%

Cc1cccc(N=C(N2CCOCC2)P(=O)(N2CCOCC2)N2CCOCC2)c1
inactive: growth inhibition [1] -24.7% | growth inhibition [2] -23.4% | viability increase [3] -0.69% | viability [4] 98.1% | viability [5] 92.6% | inhibition [6] 3.29% | RAM network inhibition [7] 5.26%

COc1ccc(-n2c(SCC(=O)Nc3cc(C)on3)nc3c(c2=O)SCC3)cc1
inactive: growth inhibition [1] -13.1% | growth inhibition [2] -6.83% | viability increase [3] 0.28% | viability [4] 112% | viability [5] 95.5% | inhibition [6] 4.46% | RAM network inhibition [7] 6.81%

CCOC(=O)N1CCN(c2c(N3CCOCC3)c(=O)c2=O)CC1
inactive: growth inhibition [1] 1.49% | growth inhibition [2] -13.2% | viability increase [3] 0.58% | viability [4] 106% | viability [5] 97.2% | inhibition [6] 2.57% | RAM network inhibition [7] -0.73%

COc1ccc(CNC(=O)c2cc(C3CC3)on2)cc1
inactive: growth inhibition [1] -3.07% | growth inhibition [2] 6.49% | viability increase [3] -1.95% | viability [4] 94.3% | viability [5] 95.5% | inhibition [6] -0.84% | RAM network inhibition [7] -2.3%

CCCN1CCN(C(=O)Cn2ncc3ccccc32)CC1
inactive: growth inhibition [1] -12.4% | growth inhibition [2] -16.9% | viability increase [3] -2.31% | viability [4] 100% | viability [5] 98.2% | inhibition [6] 1.26% | RAM network inhibition [7] 3.84%

COc1ccc(OC)c(S(=O)(=O)NCCc2cn3ccsc3n2)c1
inactive: growth inhibition [1] -6.71% | growth inhibition [2] -11.5% | viability increase [3] -2.28% | viability [4] 105% | viability [5] 103% | inhibition [6] 3.81% | RAM network inhibition [7] 3.59%

CS/C(=N\S(=O)(=O)c1ccc(N)cc1)NS(=O)(=O)c1cccs1
inactive: growth inhibition [1] -0.825% | growth inhibition [2] -11.5% | viability increase [3] -0.88% | viability [4] 103% | viability [5] 102% | inhibition [6] 0.23% | RAM network inhibition [7] 3.11%

C=CCn1c(O)c(C2=c3ccccc3=NC2=O)sc1=Nc1ccc(O)cc1
active: viability [4] 2.1% | viability [5] 1.53%
inactive: growth inhibition [1] -4.33% | growth inhibition [2] -12% | viability increase [3] -8.74% | inhibition [6] 1.98% | RAM network inhibition [7] 2.7%

O=C(c1oc(=O)c2ccccc2c1-c1ccccc1)N1CCN(C2CCCCC2)CC1
inactive: growth inhibition [1] -7.33% | growth inhibition [2] -0.045% | viability increase [3] -1.86% | viability [4] 95.5% | viability [5] 97.4% | inhibition [6] 1.16% | RAM network inhibition [7] 6.22%

O=C1CCCN1CC(CN1CCOCC1)Sc1nnnn1-c1ccccc1 (configuration not stated)
inactive: growth inhibition [1] -0.73% | growth inhibition [2] 7.22% | viability increase [3] -3.37% | viability [4] 100% | viability [5] 105% | inhibition [6] 1.56% | RAM network inhibition [7] 5.8%

CCCCN(C)c1nc(-c2ccco2)c2c(c1C#N)CC(C)(C)OC2
inactive: growth inhibition [1] -9.48% | growth inhibition [2] 0.09% | viability increase [3] -4.56% | viability [4] 96.3% | viability [5] 98.3% | inhibition [6] 1.63% | RAM network inhibition [7] -0.79%

COCCCN1CC23C=CC(O2)C(C(=O)O)C3C1=O (configuration not stated)
inactive: growth inhibition [1] 2.65% | growth inhibition [2] -2.98% | viability increase [3] -1.24% | viability [4] 102% | viability [5] 106% | inhibition [6] -0.105% | RAM network inhibition [7] 4.16%

COCc1cc(CN2CCCC2)c(O)c2ncccc12
active: viability [4] 8.07% | viability [5] 11.3%
inactive: growth inhibition [1] -11.1% | growth inhibition [2] -11.6% | viability increase [3] 0.15% | inhibition [6] -0.255% | RAM network inhibition [7] 5.55%

O=C(c1csc2c1CCCC2)N1CCCCC1
inactive: growth inhibition [1] 12.4% | growth inhibition [2] 8.33% | viability increase [3] -1.17% | viability [4] 99.2% | viability [5] 102% | inhibition [6] -0.145% | RAM network inhibition [7] 1.12%

COc1cccc(C2CC(c3ccccc3OC)n3ncnc3N2)c1 (configuration not stated)
inactive: growth inhibition [1] -4.81% | growth inhibition [2] 8.07% | viability increase [3] -5.2% | viability [4] 90.1% | viability [5] 71.2% | inhibition [6] 0.455% | RAM network inhibition [7] -0.26%

CCC(CC)C(=O)NCc1ccccc1OC
inactive: growth inhibition [1] 4.68% | growth inhibition [2] -4.89% | viability increase [3] -0.51% | viability [4] 99.1% | viability [5] 101% | inhibition [6] 0.98% | RAM network inhibition [7] 2.02%

COc1cc(Br)cc(-c2nc3c(c(=O)[nH]c(=O)n3Cc3ccccc3)n2C)c1O
inactive: growth inhibition [1] 3.34% | growth inhibition [2] -0.8% | viability increase [3] -1.31% | viability [4] 89.6% | viability [5] 87.6% | inhibition [6] 2.02% | RAM network inhibition [7] 3.23%

CC(C)(C)c1nnc2sc(SCC(=O)c3cccs3)nn2c1=O
inactive: growth inhibition [1] -4.01% | growth inhibition [2] -13.1% | viability increase [3] -6% | viability [4] 71.1% | viability [5] 81.8% | inhibition [6] 2.62% | RAM network inhibition [7] 5.25%

Cc1sc2nc(SCC(=O)NCc3ccco3)[nH]c(=O)c2c1C
inactive: growth inhibition [1] -4% | growth inhibition [2] -4.97% | viability increase [3] -3.92% | viability [4] 106% | viability [5] 101% | inhibition [6] 2.67% | RAM network inhibition [7] 5.12%

CSC1=NCCN1C(=O)c1ccco1
inactive: growth inhibition [1] 1.44% | growth inhibition [2] -4.79% | viability increase [3] 0.04% | viability [4] 103% | viability [5] 98.3% | inhibition [6] 0.865% | RAM network inhibition [7] 3.19%

CC(=O)NC(CCS(C)(=O)=O)C(=O)Nc1ccc2c(c1)OCO2 (configuration not stated)
inactive: growth inhibition [1] -0.69% | growth inhibition [2] -1.89% | viability increase [3] -0.58% | viability [4] 109% | viability [5] 95.5% | inhibition [6] 0.175% | RAM network inhibition [7] 2.15%

COc1cc(C)c(N(C(C)=O)c2ccccc2)c(C)c1
inactive: growth inhibition [1] -10.7% | growth inhibition [2] -17.4% | viability increase [3] -0.85% | viability [4] 92.2% | viability [5] 87.3% | inhibition [6] 1.97% | RAM network inhibition [7] 5.22%

COc1ccc(Cc2nc(-c3cccs3)no2)cc1OC
inactive: growth inhibition [1] 1.64% | growth inhibition [2] 5.25% | viability increase [3] 0.92% | viability [4] 76.8% | viability [5] 80.9% | inhibition [6] 1.62% | RAM network inhibition [7] 7.4%

c1ccc(Nc2nc3ccccc3n3cnnc23)cc1
inactive: growth inhibition [1] -1.27% | growth inhibition [2] 10.2% | viability increase [3] -5.23% | viability [4] 86.1% | viability [5] 84.6% | inhibition [6] 2.09% | RAM network inhibition [7] -0.58%
